In ChEMBL document CHEMBL1123260 (J Med Chem, 1986):
Several values for one entry are separate records, joined by “and”; a condition that tells them apart may be missing. Equal values may be shown once.

Assays:
[1] = system: Canis familiaris; experiment: Positive inotropic effects in anesthetized dogs; format: functional; settings: Canis lupus familiaris
Method in brief: (§1)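 Anesthetized dogs: 30 min control recording before dosing. Drug dissolved in 0.9% saline or dilute HCl or NaOH (0.1 or 1.0 N), then made to volume with saline. Given iv (0.1 mL/kg over 1 min), cumulative doses at half-log intervals, 10–30 min between doses to reach steady state. One compound per animal. Inotropy taken as change in LV dP/dtmax from preceding baseline. Values are mean ± SEM or the mean of two experiments.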

[2] = system: Canis familiaris; experiment: (§2) Percent change in total peripheral resistance (TPR) before beta-blockade in anesthetized dogs at 0.01 mg/kg; format: functional, Canis lupus familiaris; method in brief: as §1
[3] = system: Canis familiaris; experiment: (§3) Percent change in total peripheral resistance (TPR) before beta-blockade in anesthetized dogs at 0.03 mg/kg; format: functional, Canis lupus familiaris; method in brief: as §1
[4] = system: Canis familiaris; experiment: Percent change in total peripheral resistance (TPR) before beta-blockade in anesthetized dogs at 0.11 mg/kg; format: functional, Canis lupus familiaris; method in brief: as §1
[5] = system: Canis familiaris; experiment: as §2; format: functional, Canis lupus familiaris; method in brief: as §1; remark: listed apart in the source
[6] = system: Canis familiaris; experiment: as §3; format: functional, Canis lupus familiaris; method in brief: as §1; remark: listed apart in the source
[7] = system: Canis familiaris; experiment: Percent change in total peripheral resistance (TPR) before beta-blockade in anaesthetized dogs at 0.11 mg/kg; format: functional, Canis lupus familiaris; method in brief: as §1
[8] = system: Canis familiaris; experiment: (§4) Percent change in heart rate (HR) before beta-blockade in anesthetized dogs at 0.01 mg/kg; format: functional, Canis lupus familiaris; method in brief: as §1
[9] = system: Canis familiaris; experiment: (§5) Percent change in heart rate (HR) before beta-blockade in anesthetized dogs at 0.03 mg/kg; format: functional, Canis lupus familiaris; method in brief: as §1
[10] = system: Canis familiaris; experiment: (§6) Percent change in heart rate (HR) before beta-blockade in anesthetized dogs at 0.11 mg/kg; format: functional, Canis lupus familiaris; method in brief: as §1
[11] = system: Canis familiaris; experiment: Percent change in forelimb vascular resistance (FVR)in anesthetized dogs after beta-blockade at 0.01 mg/kg; format: functional, Canis lupus familiaris
Method in brief: (§7)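 Anesthetized dogs given β-adrenoceptor blockade (nadolol, 1 mg/kg iv) before the test agent. Drug dissolved in saline or dilute HCl/NaOH and given iv as cumulative 1-min doses, 10–30 min apart. Forelimb vascular resistance recorded as percent change from control. Values are mean ± SEM (n = 4-5) or the mean of two determinations, with significance set at p < 0.05.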

[12] = system: Canis familiaris; experiment: (§8) Percent change in forelimb vascular resistance (FVR) after beta-blockade in anesthetized dogs 0.03 mg/kg; format: functional, Canis lupus familiaris; method in brief: as §7
[13] = system: Canis familiaris; experiment: (§9) Percent change in forelimb vascular resistance (FVR) after beta-blockade in anesthetized dogs 0.11 mg/kg; format: functional, Canis lupus familiaris; method in brief: as §7
[14] = system: Canis familiaris; experiment: Percent change in forelimb vascular resistance (FVR) after beta-blockade in anesthetized dogs 0.01 mg/kg; format: functional, Canis lupus familiaris; method in brief: as §7
[15] = system: Canis familiaris; experiment: as §8; format: functional, Canis lupus familiaris; method in brief: as §7; remark: listed apart in the source
[16] = system: Canis familiaris; experiment: as §9; format: functional, Canis lupus familiaris; method in brief: as §7; remark: listed apart in the source
[17] = system: Canis familiaris; experiment: (§10) Percent change in myocardial contractility (LV dp/dt) before beta-blockade in anesthetized dogs at 0.01 mg/kg; format: functional, Canis lupus familiaris, Myocardium; method in brief: as §1
[18] = system: Canis familiaris; experiment: Percent change in myocardial contractility (LV dp/dt) before beta-blockade in anesthetized dogs at 0.11 mg/kg; format: functional, Canis lupus familiaris, Myocardium; method in brief: as §1
[19] = system: Canis familiaris; experiment: as §10; format: functional, Canis lupus familiaris, Myocardium; method in brief: as §1; remark: listed apart in the source
[20] = system: Canis familiaris; experiment: (§11) Percent change in mean arterial blood pressure (MABP) before beta-blockade in anesthetized dogs at 0.01 mg/kg; format: functional, Canis lupus familiaris; method in brief: as §1
[21] = system: Canis familiaris; experiment: (§12) Percent change in mean arterial blood pressure (MABP) before beta-blockade in anesthetized dogs at 0.03 mg/kg; format: functional, Canis lupus familiaris; method in brief: as §1
[22] = system: Canis familiaris; experiment: (§13) Percent change in mean arterial blood pressure (MABP) before beta-blockade in anesthetized dogs at 0.11 mg/kg; format: functional, Canis lupus familiaris; method in brief: as §1
[23] = system: Canis familiaris; experiment: as §11; format: functional, Canis lupus familiaris; method in brief: as §1; remark: listed apart in the source
[24] = system: Canis familiaris; experiment: as §12; format: functional, Canis lupus familiaris; method in brief: as §1; remark: listed apart in the source
[25] = system: Canis familiaris; experiment: as §13; format: functional, Canis lupus familiaris; method in brief: as §1; remark: listed apart in the source
[26] = system: Canis familiaris; experiment: as §5; format: functional, Canis lupus familiaris; method in brief: as §1; remark: listed apart in the source
[27] = system: Canis familiaris; experiment: as §6; format: functional, Canis lupus familiaris; method in brief: as §1; remark: listed apart in the source
[28] = system: Canis familiaris; experiment: as §4; format: functional, Canis lupus familiaris; method in brief: as §1; remark: listed apart in the source
[29] = molecular target: Phosphodiesterase 3 (Homo sapiens, UniProt Q14432+Q13370); experiment: Inhibition of cardiac PDE 3 (phosphodiesterase III); format: protein assay, Canis lupus familiaris
[30] = system: Canis familiaris; experiment: Cardiovascular effects in anesthetized dogs; format: functional; settings: Canis lupus familiaris; method in brief: as §1
[31] = system: Canis familiaris; experiment: Effective dose in anesthetized dogs; format: functional; settings: Canis lupus familiaris; method in brief: as §1
[32] = system: Canis familiaris; experiment: Percent change in myocardial contractility (LV dp/dt) before beta-blockade in anesthetized dogs at 0.03 mg/kg; format: functional, Canis lupus familiaris, Myocardium; method in brief: as §1

O=C1CC2Cc3cc(-n4ccnc4)ccc3C2=NN1 (stereo not drawn)
ED50 [1]: 0.023 mg/kg | Change in TPR [2]: -12% | Change in TPR [3]: -23% | Change in TPR [4]: -39% | Change in TPR [5]: -8.5% | Change in TPR [6]: -22.5% | Change in TPR [7]: -33.5% | Change in heart rate [8]: 0% | Change in heart rate [9]: 2% | Change in heart rate [10]: 5% | Change in FVR [11]: -1.5% | Change in FVR [12]: -1.5% | Change in FVR [13]: -31% | Change in FVR [14]: -7.5% | Change in FVR [15]: -22.5% | Change in FVR [16]: -34.5% | Change in LV dp/dt [17]: 11% | Change in LV dp/dt [18]: 106% and 57% | Change in LV dp/dt [19]: 18% | Change in MABP [20]: 0% | Change in MABP [21]: -3% | Change in MABP [22]: -18% | Change in MABP [23]: -2% | Change in MABP [24]: -7% | Change in MABP [25]: -18% | Change in heart rate [26]: 4% | Change in heart rate [27]: 12% | Change in heart rate [28]: 3% | IC50 [29]: 1.8 µM

CCC(=O)Nc1ccc2c(c1)CC1CC(=O)NN=C21 (stereo not drawn)
ED50 [30]: 0.0104 mg/kg

Oc1cc2c(nn1)-c1ccc(-n3ccnc3)cc1C2
IC50 [29]: 1.6 µM

CN1N=C2c3ccc(-n4ccnc4)cc3CC2CC1=O (stereo not drawn)
ED50 [31]: 1 mg/kg

CC1CC(O)=NN=C1c1ccc(-n2ccnc2)cc1 (stereo not drawn) [CI-930]
ED50 [1]: 0.013 mg/kg | Change in heart rate [9]: 7% | Change in LV dp/dt [32]: 76% and 47% | Change in MABP [21]: -5% | Change in MABP [24]: -7.5% | Change in heart rate [26]: 11%
